# In paper PMC3355950 (The Journal of Neuroscience, 2012):
# Legend:
# Assay in all cases: Two-electrode voltage-clamp recordings, Xenopus oocytes
# Format in all cases: cell-based
# GluN1/2D-(2A S1) = GluN1/2D-(2A S1) (Rattus norvegicus, UniProt P35439+Q62645, A432V/A445I/A493S/A563S/D455N/D515N/D531V/DELINS461-477KFVKINNSTNEGMNV/F526V/G450E/G497K/G516N/H494R/I448L/I453V/I496V/I514V/I534V/I546V/P444D/R437A/R479K/R491K/S449T/S456T/S499T/T430S/V431I); conditions: 100 μM glutamate + 3 μM glycine; N.E. = no effect at 10 μM TCN-201
# Summary of the method: (§1)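 cRNA from linearized constructs injected into female Xenopus laevis oocytes. Two-electrode voltage clamp done 3–4 d later at 23°C, holding at −40 mV, in 90 NaCl, 1 KCl, 10 HEPES, 0.5 BaCl₂, 0.01 EDTA (mM), pH 7.4. […] Max inhibition is (control − residual at saturating compound)/control.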
# GluN1/GluN2A M788A = GluN1/GluN2A M788A (Rattus norvegicus, UniProt P35439+Q00959, M788A); conditions: 100 μM glutamate + 3 μM glycine
# GluN1/GluN2A E789A = GluN1/GluN2A E789A (Rattus norvegicus, UniProt P35439+Q00959, E789A); conditions: 100 μM glutamate + 3 μM glycine
# GluN1/GluN2B F784V = GluN1/GluN2B F784V (Rattus norvegicus, UniProt P35439+Q00960, F784V)
# Chain of GluN1/GluN2B F784V (Q00960 27-1482 F784V, other chains not shown): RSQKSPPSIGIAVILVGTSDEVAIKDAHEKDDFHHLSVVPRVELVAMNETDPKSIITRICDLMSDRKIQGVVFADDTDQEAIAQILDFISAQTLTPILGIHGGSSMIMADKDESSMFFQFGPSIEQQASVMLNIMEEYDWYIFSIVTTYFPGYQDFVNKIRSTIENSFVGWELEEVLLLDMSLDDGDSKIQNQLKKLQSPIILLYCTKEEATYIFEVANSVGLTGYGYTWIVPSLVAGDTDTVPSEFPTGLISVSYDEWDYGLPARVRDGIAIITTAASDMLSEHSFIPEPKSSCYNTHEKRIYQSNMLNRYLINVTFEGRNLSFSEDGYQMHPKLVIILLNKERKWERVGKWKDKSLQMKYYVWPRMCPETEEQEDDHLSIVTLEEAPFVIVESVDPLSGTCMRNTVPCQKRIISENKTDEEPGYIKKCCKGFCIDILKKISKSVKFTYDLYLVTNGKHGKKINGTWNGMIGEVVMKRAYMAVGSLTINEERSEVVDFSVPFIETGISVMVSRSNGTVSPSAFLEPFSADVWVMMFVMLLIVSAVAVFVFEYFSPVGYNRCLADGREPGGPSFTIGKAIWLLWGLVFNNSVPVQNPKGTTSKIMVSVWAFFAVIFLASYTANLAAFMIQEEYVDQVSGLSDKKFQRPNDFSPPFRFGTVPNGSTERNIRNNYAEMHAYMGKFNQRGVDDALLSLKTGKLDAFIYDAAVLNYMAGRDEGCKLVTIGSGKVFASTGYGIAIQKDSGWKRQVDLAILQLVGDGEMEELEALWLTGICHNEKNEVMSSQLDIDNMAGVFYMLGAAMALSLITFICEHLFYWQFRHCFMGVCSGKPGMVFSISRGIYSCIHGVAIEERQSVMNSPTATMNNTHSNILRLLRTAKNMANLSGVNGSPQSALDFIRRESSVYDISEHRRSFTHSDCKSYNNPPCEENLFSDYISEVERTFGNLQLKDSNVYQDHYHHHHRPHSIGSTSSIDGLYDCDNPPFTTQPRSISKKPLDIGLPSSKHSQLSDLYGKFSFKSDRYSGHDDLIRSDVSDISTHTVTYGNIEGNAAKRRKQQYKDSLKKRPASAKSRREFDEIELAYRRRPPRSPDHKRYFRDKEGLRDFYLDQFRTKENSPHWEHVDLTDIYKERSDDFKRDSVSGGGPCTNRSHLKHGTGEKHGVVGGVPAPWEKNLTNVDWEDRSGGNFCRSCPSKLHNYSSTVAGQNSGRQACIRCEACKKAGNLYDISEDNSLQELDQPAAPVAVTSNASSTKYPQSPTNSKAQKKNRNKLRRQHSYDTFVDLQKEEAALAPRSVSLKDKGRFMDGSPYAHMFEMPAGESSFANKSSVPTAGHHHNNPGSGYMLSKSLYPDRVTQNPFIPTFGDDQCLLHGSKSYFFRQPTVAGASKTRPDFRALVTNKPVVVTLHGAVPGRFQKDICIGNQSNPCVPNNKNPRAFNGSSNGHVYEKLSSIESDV
# GluN1/2A-(2D D2) = GluN1/2A-(2D D2) (Rattus norvegicus, UniProt P35439+Q00959, D675E/D715E/F680L/F708Y/G712R/G740R/H674Q/I755V/K668R/K738M/N696S/Q661T/Q703S/R681K/R692K/R711P/R741K/S677Y/S719Q/T663S/T706V/T722A/V718T/Y676Q/Y700D/Y754K); conditions: 100 μM glutamate plus 30 μM glycine
# GluN1/GluN2A L779A = GluN1/GluN2A L779A (Rattus norvegicus, UniProt P35439+Q00959, L779A); conditions: 100 μM glutamate + 3 μM glycine
# GluN1/GluN2A V783T = GluN1/GluN2A V783T (Rattus norvegicus, UniProt P35439+Q00959, V783T); conditions: 100 μM glutamate + 3 μM glycine
# [1] = target: GluN1 F754A co-expressed with GluN2A (Rattus norvegicus, UniProt P35439+Q00959, F754A); conditions: 100 μM glutamate + 3 μM glycine
# GluA1 AMPA receptors = GluA1 AMPA receptors (Rattus norvegicus, UniProt P19490); conditions: 10 μM TCN-201
# Chain of GluA1 AMPA receptors (P19490 19-907): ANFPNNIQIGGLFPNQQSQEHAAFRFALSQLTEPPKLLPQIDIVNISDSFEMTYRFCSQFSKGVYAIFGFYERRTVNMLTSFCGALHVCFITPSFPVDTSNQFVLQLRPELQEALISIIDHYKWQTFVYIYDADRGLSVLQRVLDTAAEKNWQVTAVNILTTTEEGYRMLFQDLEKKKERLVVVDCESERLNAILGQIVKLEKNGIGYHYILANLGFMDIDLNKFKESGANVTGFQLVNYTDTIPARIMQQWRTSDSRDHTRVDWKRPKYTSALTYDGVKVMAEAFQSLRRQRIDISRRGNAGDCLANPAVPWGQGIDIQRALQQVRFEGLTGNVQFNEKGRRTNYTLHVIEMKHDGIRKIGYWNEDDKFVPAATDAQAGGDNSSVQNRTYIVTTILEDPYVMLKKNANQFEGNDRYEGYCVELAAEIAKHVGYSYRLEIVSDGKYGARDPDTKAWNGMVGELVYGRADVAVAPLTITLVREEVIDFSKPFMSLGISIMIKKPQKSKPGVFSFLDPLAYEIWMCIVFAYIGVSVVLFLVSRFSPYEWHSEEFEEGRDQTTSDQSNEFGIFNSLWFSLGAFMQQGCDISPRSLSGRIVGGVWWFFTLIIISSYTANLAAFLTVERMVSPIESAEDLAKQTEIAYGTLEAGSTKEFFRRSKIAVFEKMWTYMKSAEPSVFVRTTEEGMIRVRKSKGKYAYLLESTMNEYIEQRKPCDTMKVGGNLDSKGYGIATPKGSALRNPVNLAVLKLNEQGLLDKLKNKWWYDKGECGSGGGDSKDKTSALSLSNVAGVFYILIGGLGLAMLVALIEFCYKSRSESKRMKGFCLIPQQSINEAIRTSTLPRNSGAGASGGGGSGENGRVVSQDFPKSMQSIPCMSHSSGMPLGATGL
# Summary of the method: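 Xenopus laevis oocytes (female) were injected with in vitro transcribed cRNA and recorded by two-electrode voltage clamp 3–4 d after injection at 23°C, holding at −40 mV. Voltage and current electrodes held 0.3 and 3.0 M KCl.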
# GluN1/GluN2A V783F = GluN1/GluN2A V783F (Rattus norvegicus, UniProt P35439+Q00959, V783F); conditions: 100 μM glutamate + 3 μM glycine
# [2] = target: GluN1 I519A co-expressed with GluN2A (Rattus norvegicus, UniProt P35439+Q00959, I519A); conditions: 100 μM glutamate + 3 μM glycine
# GluN1/GluN2A E790M = GluN1/GluN2A E790M (Rattus norvegicus, UniProt P35439+Q00959, E790M); conditions: 100 μM glutamate + 3 μM glycine
# GluN1/2A-(2D D1) = GluN1/2A-(2D D1) (Rattus norvegicus, UniProt P35439+Q00959, A414R/D421P/DELINS438-452SQLNRTHSPPPDAPRPE/E427G/E790M/G786D/I408V/I422A/K454R/K466R/K472G/L425I/M788I/N404Q/N432D/N490D/N491G/P770R/Q766H/Q774P/R469H/S407T/S468A/S538A/T426S/T433S/T474S/T793R/T797S/V409A/V430I/V471I/V489I/V501F/V506D/V509I/V521I/V783L); conditions: 100 μM glutamate plus 30 μM glycine
# GluN1/GluN2A L780A = GluN1/GluN2A L780A (Rattus norvegicus, UniProt P35439+Q00959, L780A); conditions: 100 μM glutamate + 3 μM glycine
# GluN1/2A-(2D S2) = GluN1/2A-(2D S2) (Rattus norvegicus, UniProt P35439+Q00959, D675E/D715E/E790M/F680L/F708Y/G712R/G740R/G786D/H674Q/I755V/K668R/K738M/M788I/N696S/P770R/Q661T/Q703S/Q766H/Q774P/R681K/R692K/R711P/R741K/S677Y/S719Q/S758T/T663S/T706V/T722A/T793R/T797S/V718T/V783L/Y676Q/Y700D/Y754K); conditions: 100 μM glutamate + 3 μM glycine; N.E. = no effect at 10 μM TCN-201
# Summary of the method: as §1
# GluN1/GluN2A M788I = GluN1/GluN2A M788I (Rattus norvegicus, UniProt P35439+Q00959, M788I); conditions: 100 μM glutamate + 3 μM glycine
structure (smiles),measurement,setting,value
"O=C(NNC(=O)c1ccc(CNS(=O)(=O)c2ccc(F)c(Cl)c2)cc1)c1ccccc1 [TCN-201, 3-chloro-4-fluoro-N-[(4-[(2-(phenylcarbonyl)hydrazino)carbonyl]phenyl)methyl]-benzenesulfonamide]",TCN-201 activity IC50,GluN1/2D-(2A S1),did not introduce TCN-201 sensitivity and N.E.
same,TCN-201 activity Max. % inhibition,GluN1/GluN2A M788A,90 ± 3%
same,TCN-201 activity nH,GluN1/GluN2A M788A,1.4
same,TCN-201 activity Max. % inhibition,GluN1/GluN2A E789A,96 ± 1%
same,TCN-201 activity nH,GluN1/GluN2A E789A,1.4
same,Kb,GluN1/GluN2B F784V,1380 nM
same,TCN-201 activity nH,GluN1/GluN2B F784V; 100 μM glutamate + 3 μM glycine,1.2
same,Inhibition by 3 μM TCN-201,GluN1/2A-(2D D2),some TCN-201 activity was retained
same,TCN-201 activity Max. % inhibition,GluN1/GluN2A L779A,88 ± 5%
same,TCN-201 activity nH,GluN1/GluN2A L779A,1.3
same,TCN-201 activity Max. % inhibition,GluN1/GluN2A V783T,91 ± 1%
same,TCN-201 activity nH,GluN1/GluN2A V783T,1.5
same,TCN-201 activity Max. % inhibition,[1],98 ± 1%
same,TCN-201 activity nH,[1],1.4
same,Effect on responses activated by 100 μM glutamate,GluA1 AMPA receptors,did not affect responses
same,TCN-201 activity Max. % inhibition,GluN1/GluN2A V783F,80 ± 2%
same,TCN-201 activity nH,GluN1/GluN2A V783F,1.8
same,TCN-201 activity Max. % inhibition,[2],80 ± 2%
same,TCN-201 activity nH,[2],1.9
same,TCN-201 activity Max. % inhibition,GluN1/GluN2A E790M,90 ± 3%
same,TCN-201 activity nH,GluN1/GluN2A E790M,1.4
same,Inhibition by 3 μM TCN-201,GluN1/2A-(2D D1),eliminated TCN-201 inhibition
same,"Response, % of control at 10 μM TCN-201",GluN1/GluN2A L780A,67% of control at 10 μM TCN-201
same,TCN-201 activity IC50,GluN1/2A-(2D S2),no inhibition was observed and N.E.
same,TCN-201 activity Max. % inhibition,GluN1/GluN2A M788I,79 ± 3%
same,TCN-201 activity nH,GluN1/GluN2A M788I,1.3
